Assay [1] has as its target T1, Isocitrate dehydrogenase [NADP] cytoplasmic (Homo sapiens, UniProt O75874). Nature of the assay: Inhibition of N-terminal 6-His-tagged wild type IDH1 (unknown origin) expressed in Escherichia coli BL21 cells using alpha-KG as substrate in presence of NADPH incubated for 40 mins by fluorescence assay.
Assay [2] deals with T2, Isocitrate dehydrogenase [NADP] cytoplasmic (Homo sapiens, UniProt O75874, R132C). Nature of the assay: Inhibition of N-terminal 6-His-tagged IDH1 R132C mutant (unknown origin) expressed in Escherichia coli BL21 cells using alpha-KG as substrate in presence of NADPH incubated for 40 mins by fluorescence assay. In short, it runs like this:
(§1)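 His-tagged-free description: E. coli BL21 expressed, affinity-purified enzyme, 100 nmol/L R132H or 20 nmol/L R132C. Remaining NADPH was read by fluorescence (ex 355/em 460 nm). Dose-response started at 50 µmol/L, seven dilution steps. IC50 is the mean of three determinations.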

The target of assay [3] is T3, Isocitrate dehydrogenase [NADP] cytoplasmic (Homo sapiens, UniProt O75874, R132H). Nature of the assay: Inhibition of N-terminal 6-His-tagged IDH1 R132H mutant (unknown origin) expressed in Escherichia coli BL21 cells using alpha-KG as substrate in presence of NADPH incubated for 40 mins by fluorescence assay. In short, it runs like this: as §1
T3 sequence (O75874 2-414 R132H limits assumed): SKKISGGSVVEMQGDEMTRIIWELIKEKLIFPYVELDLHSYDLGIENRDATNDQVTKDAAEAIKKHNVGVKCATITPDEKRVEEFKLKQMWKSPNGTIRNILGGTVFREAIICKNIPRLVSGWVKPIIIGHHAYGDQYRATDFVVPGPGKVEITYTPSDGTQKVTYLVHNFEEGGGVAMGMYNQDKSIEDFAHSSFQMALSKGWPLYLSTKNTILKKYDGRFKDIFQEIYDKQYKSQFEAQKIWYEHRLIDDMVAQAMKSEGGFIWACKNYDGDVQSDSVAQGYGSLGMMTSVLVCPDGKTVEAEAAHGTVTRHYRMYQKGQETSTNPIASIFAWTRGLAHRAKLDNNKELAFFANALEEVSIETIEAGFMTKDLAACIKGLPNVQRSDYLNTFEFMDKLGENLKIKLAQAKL
A short description of assay [4]: Selectivity ratio of IC50 for human HT1080 cells to IC50 for human U87MG cells. Format: functional.
The test system of assay [5] is Isocitrate dehydrogenase [NADP] cytoplasmic (Homo sapiens), O75874 [R132C]. Put plainly: Inhibition of IDH1 R132C mutant in human HT1080 cells assessed as induction of differentiation by measuring increase in GFAP protein expression after at 0.125 to 1 umol/L 6 days by Western blot analysis. Type of assay: cell-based. In a few lines: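 HT1080 cells in 6-well plates received indicated concentrations or DMSO for 6 days after attachment. BCA-quantified lysates were resolved on 12% SDS-PAGE and transferred to nitrocellulose. Membranes were blocked in 5% milk, probed overnight at 4 °C with anti-GFAP and anti-GAPDH, then with HRP secondary for 2 h, and detected by ECL.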
Isocitrate dehydrogenase [NADP] cytoplasmic (Homo sapiens), O75874 [R132C], sequence (O75874 whole entry R132C): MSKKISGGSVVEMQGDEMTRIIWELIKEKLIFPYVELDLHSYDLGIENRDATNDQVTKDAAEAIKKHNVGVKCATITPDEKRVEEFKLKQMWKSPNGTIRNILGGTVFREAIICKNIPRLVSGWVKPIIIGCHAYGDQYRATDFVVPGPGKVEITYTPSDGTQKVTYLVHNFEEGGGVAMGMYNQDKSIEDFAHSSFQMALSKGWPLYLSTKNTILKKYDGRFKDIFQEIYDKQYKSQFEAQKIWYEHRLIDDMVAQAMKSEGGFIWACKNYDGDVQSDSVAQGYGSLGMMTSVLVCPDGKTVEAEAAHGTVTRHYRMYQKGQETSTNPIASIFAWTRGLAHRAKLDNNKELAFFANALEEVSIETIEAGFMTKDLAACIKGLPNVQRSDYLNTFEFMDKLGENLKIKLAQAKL

For assay [6] the test system is unchanged. Nature of the assay: Inhibition of IDH1 R132C mutant in human HT1080 cells assessed as induction of differentiation by measuring increase in GFAP mRNA expression at 1 umol/L after 6 days by qRT-PCR analysis. Type of assay: cell-based. In short, it runs like this: (§2)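 HT1080 cells in 6-well plates were exposed to 1 µmol/L compound or DMSO for 6 days. RNA was extracted with Trizol, reverse transcribed, and SOX2 and GFAP expression measured by SYBR Green real-time PCR. Values are mean ±SD of three replicates.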
Background: Quantitative PCR measures a nucleic acid by following its amplification.

In assay [7] the test system is U-87 MG. Put plainly: Antiproliferation activity against human U87MG cells assessed as reduction in cell viability after 72 hrs by Cell Titer-Glo luminescent assay. Type of assay: functional, cell-based, U-87MG ATCC. In short, it runs like this: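 HT1080 (endogenous IDH1-R132C) and U-87 MG cells kept in DMEM with 10% FBS and 1% penicillin/streptomycin at 37 °C, 5% CO2. Cells were seeded in 96-well plates and, after attachment, exposed to a concentration range for 72 h in triplicate with matched DMSO control. Viable fraction was read by CellTiter-Glo luminescence. IC50 came from a nonlinear curve fit.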
Background: In ATP-based viability assays light output follows the ATP content of the culture.

For assay [8], the target named is T1, Isocitrate dehydrogenase [NADP] cytoplasmic. Nature of the assay: Binding affinity to N-terminal 6-His-tagged wild type IDH1 (unknown origin) expressed in BL21 cells assessed as equilibrium dissociation constant by SPR assay. In short, it runs like this: (§3)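 Assay ran on a Biacore T200 at 25 °C in HBS (10 mmol/L HEPES pH 7.4, 150 mmol/L NaCl, 0.1% DMSO). Bacterially expressed, affinity-purified protein was diluted in 10 mmol/L sodium acetate and amine-coupled to a CM5 chip. Analyte ranged 25–0.78 µmol/L for R132H/C and 50–1.56 µmol/L for WT, flowed at 30 µL/min. Association 120 s, dissociation 150 s. KD from a steady-state model.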
For orientation: In SPR one partner is held on a chip, and binding of the other changes the refractive index at the surface.

For assay [9], the target named is T2, Isocitrate dehydrogenase [NADP] cytoplasmic. Nature of the assay: Binding affinity to N-terminal 6-His-tagged IDH1 R132C mutant (unknown origin) expressed in BL21 cells assessed as equilibrium dissociation constant by SPR assay. In a few lines: as §3
Assay [10] concerns Isocitrate dehydrogenase [NADP] cytoplasmic (Homo sapiens), O75874 [R132C]. Nature of the assay: Inhibition of IDH1 R132C mutant in human HT1080 cells assessed as induction of differentiation by measuring decrease in SOX2 mRNA expression at 1 umol/L after 6 days by qRT-PCR analysis. Type of assay: cell-based. In short, it runs like this:
as §2

The target in assay [11] is T3, Isocitrate dehydrogenase [NADP] cytoplasmic. Nature of the assay: Binding affinity to N-terminal 6-His-tagged IDH1 R132H mutant (unknown origin) expressed in BL21 cells assessed as equilibrium dissociation constant by SPR assay. In short, it runs like this:
as §3

Assay [12] deals with HT-1080. Nature of the assay: Antiproliferation activity against human HT1080 cells assessed as reduction in cell viability after 72 hrs by Cell Titer-Glo luminescent assay. Particulars: HT-1080, 72 h.

Active and inactive are the calls of the source. The calls are words filed in the database; no cut-off is given here. Bounds are passed on as bounds.

T2 sequence (O75874 2-414 R132C limits assumed): as the sequence (O75874 2-414 R132H limits assumed) above, with H131C counted along it
T1 sequence (O75874 whole entry): as the sequence (O75874 whole entry R132C) above, with C132R counted along it

For `CN1CCN(C(c2cc(C(C)(C)C)c(O)c(C(C)(C)C)c2)c2ccccn2)CC1` (stereo not drawn), the 50% inhibitory concentration (IC50) in [1] came to 50 µM; in assay [2], 4.9 µM; in assay [3], 3 µM.
The corresponding values for `Cc1cccnc1C(c1cc(C(C)(C)C)c(O)c(C(C)(C)C)c1)N1CCOCC1` (stereo not drawn) are 0.8 µM, 4.7 µM and 20 µM.
The corresponding values for `CC(C)(C)c1cc(C(SC2CCCCC2)c2ccccn2)cc(C(C)(C)C)c1O` (stereo not drawn) are > 50 µM, > 50 µM and > 50 µM.
The corresponding values for `Cc1cccc(C(c2cc(C(C)(C)C)c(O)c(C(C)(C)C)c2)N2CCOCC2)n1` (stereo not drawn) are > 50 µM, > 50 µM and > 50 µM.
Take `CC(C)(C)c1cc(C(OC2CCCCC2)c2ccccn2)cc(C(C)(C)C)c1O` (stereo not drawn): the half-inhibitory concentration (IC50) in assay [1], in assay [2] and in assay [3] was > 50 µM in each case.
As to `CN1CCN(C(c2cc(C(C)(C)C)cc(C(C)(C)C)c2)c2ccccn2)CC1` (stereo not drawn), the IC50 in assay [1], in assay [2] and in assay [3] was > 50 µM in each case.
For the compound `CC(C)(C)c1cc(C(c2ccccn2)N2CCN(C(C)(C)C)CC2)cc(C(C)(C)C)c1O` (stereo not drawn), the IC50 in assay [1] was 8.5 µM; in [2] it was 9 µM; in assay [3], > 50 µM.
As to `CCN1CCN(C(c2cc(C(C)(C)C)c(O)c(C(C)(C)C)c2)c2ccccn2)CC1` (stereo not drawn), the IC50 in assay [1] was determined as 6.4 µM; in [2] it was 4.8 µM; in assay [3] it was 12 µM.
`CC(C)N1CCN(C(c2cc(C(C)(C)C)c(O)c(C(C)(C)C)c2)c2ccccn2)CC1` (stereo not drawn): the concentration for half-maximal inhibition (IC50) is 3 µM in [1], 7 µM in assay [2] and 4.76 µM in assay [3].
In the same order, the values of `CCCCN1CCN(C(c2cc(C(C)(C)C)c(O)c(C(C)(C)C)c2)c2ccccn2)CC1` (stereo not drawn) are 12.8 µM, 9 µM and > 50 µM.
The corresponding values for `CC(C)(C)c1cc(C(c2cccc(F)c2)N2CCOCC2)cc(C(C)(C)C)c1O` (stereo not drawn) are > 50 µM, > 50 µM and > 50 µM.
The corresponding values for `CC(C)(C)c1cc(C(c2ccccn2)N2CCN(CC3CC3)CC2)cc(C(C)(C)C)c1O` (stereo not drawn) are 31 µM, 18 µM and > 50 µM.
In the case of `CC(C)(C)c1cc(C(c2ccccn2)N2CCN(c3ccccc3)CC2)cc(C(C)(C)C)c1O` (stereo not drawn), the half-maximal inhibitory concentration (IC50) in assay [1], in assay [2] and in assay [3] was > 50 µM throughout.
As for `Cc1ccccc1C(C(=O)NC1CCCCC1)N(C(=O)Cn1ccnc1C)c1cccc(F)c1` (stereo not drawn), in [3], the half-maximal inhibitory concentration (IC50) was found to be 0.082 µM.
As to `CC(C)(C)c1cc(C(c2ccccn2)N2CCOCC2)cc(C(C)(C)C)c1O` (stereo not drawn), the “Ratio IC50” value in assay [4] is listed as 10. The inhibition entry in assay [5], in [6] and in assay [10] was “Active” each time. For the same compound, the half-inhibitory concentration (IC50) came to 48.7 µM in assay [7]; 43.7 µM in assay [1]; 2.7 µM in assay [2]; 5 µM in assay [12]; 0.41 µM in assay [3]. The figures for the Kd in assay [8], in assay [9] and in assay [11] were > 50 µM, 0.72 µM and 3.8 µM, respectively.
Consider `CC(C)(C)c1cc(C(c2ccccn2)N2CCOCC2)cc(C(C)(C)C)c1` (stereo not drawn), for which the IC50 in assay [1], in [2] and in [3] was > 50 µM each time.
For `CC(C)(C)c1cc(C(c2ccccn2)N2CCN(C3CCCCC3)CC2)cc(C(C)(C)C)c1O` (stereo not drawn), the half-inhibitory concentration (IC50) in assay [1], in assay [2] and in [3] was > 50 µM throughout.

A word on the IC50: it is the concentration at which inhibition is half-maximal. By Kd is commonly meant the concentration at which binding is half-saturated.
